Test results as given in PubChem BioAssay AID1556 (The Scripps Research Institute Molecular Screening Center, 2009).
About 1,300 (0.45%) of roughly 290,000 compounds were called active.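 Rule for the calls: active = inhibition above the mean plus 3 SD of all compounds in the same screening run (cut at about 4.5% in these data); inactive = the rest.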 This excerpt belongs to a sample that is enriched for actives.

Each molecule was assayed on metallo-beta-lactamase IMP-1 (Pseudomonas aeruginosa) (assay: inhibition of IMP-1 nitrocefin hydrolysis – biochemical, epi-absorbance readout, Pseudomonas aeruginosa enzyme, primary screen (AID 1556;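 note: 0% = IMP-1 with DMSO and 100% = DMSO wells lacking enzyme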)). Conditions: purified IMP-1, nitrocefin hydrolysis, epi-absorbance fluorescence; at 5.6 µM; active compounds read high.
Method in brief: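 System: purified recombinant IMP-1 beta-lactamase. Medium: Zinc- and detergent-supplemented HEPES buffer, pH 7.1. Compound: one 5.6 µM dose […]. Schedule: 15 min preincubation plus 25 min reaction at 25 °C. Technique: Epi-absorbance fluorescence, 480 nm excitation, 530 nm emission.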
With `O=C(N/N=C/c1cc(Cl)cc([N+](=O)[O-])c1O)C(O)(c1ccccc1)c1ccccc1` the inhibition was -3.33% (inactive).
For `CCC1=C/C(=C\c2ccc3c(c2)OCO3)C(=O)S1`, the inhibition was 6.67% (active).
For `CCCCC(c1nnnn1CS(=O)(=O)c1ccc(C)cc1)N1CCC(C(N)=O)CC1` (centres undefined), the inhibition was 0.14% (inactive).
With `Cc1cccc(NC(=O)Cn2c(=O)n(Cc3ccccc3)c(=O)c3c(C)c(C)sc32)c1` the inhibition was -3.05% (inactive).
In the case of `O=C(c1ccccc1)N1N=C(c2ccccc2O)CC1c1ccc(Br)cc1` (centres undefined), the inhibition is reported as -4.1% (inactive).
For `Oc1ccc2ccc3cccc[n+]3c2c1`, the inhibition was 34.3% (active).
For `Cc1cc(C(=O)N/N=C/c2ccc(O)c([N+](=O)[O-])c2)c(C)n1-c1ccc(F)cc1`, the inhibition was -0.78% (inactive).
In the case of `COC(=O)c1nc(NC(=O)c2ccc(C(C)(C)C)cc2)n[nH]1`, the inhibition is reported as -2.13% (inactive).
With `CCc1ccc(NC(=O)Cn2nnc(C(=O)NCc3ccc4c(c3)OCO4)c2N)cc1` the inhibition was 0.66% (inactive).
With `Cc1cc(C)c2cc(CN(Cc3cccs3)Cc3nnnn3CC3CCCO3)c(=O)[nH]c2c1` (centres undefined) the inhibition was -1.83% (inactive).
In the case of `C[C@@H]1CC[C@@]2(OC1)O[C@H]1C[C@H]3[C@@H]4CC=C5C[C@@H](O)[C@H](O)C[C@]5(C)C4CC[C@]3(C)[C@H]1[C@@H]2C` (some centres undefined), the inhibition is reported as -4.13% (inactive).
In the case of `Cc1cc2nc3c(=O)n(Cc4ccccc4)c(=O)[nH]c3nc2cc1N`, the inhibition is reported as 9.26% (active).
In the case of `CCCc1cc(=O)oc2c(C)c(OCC(=O)N3CCC(C(=O)O)CC3)ccc12`, the inhibition is reported as -2.1% (inactive).
`Oc1ccc(Br)cc1C=Nc1ccc2[nH]ncc2c1` was tested, and the inhibition was -1.06% (inactive).
With `COc1ccc(C(CC(=O)c2ccccc2)S(=O)(=O)c2ccccc2)cc1` (centres undefined) the inhibition was -1.87% (inactive).
For `CCCCc1nc(NCCN)c(C#N)c2c1CSC(C)(C)C2`, the inhibition was -1.69% (inactive).
For `C/C(=N\Nc1ncc(Cl)cc1Cl)c1cccs1`, the inhibition was -0.11% (inactive).
`Cc1cc(F)ccc1S(=O)(=O)N1CCCOC1CNC(=O)C(=O)NCCC1=CCCCC1` (centres undefined) was tested, and the inhibition was -1.85% (inactive).
`CC(=O)c1cc2c(cc1NC(=O)Cn1nc(-c3ccc(F)cc3)ccc1=O)OCO2` was tested, and the inhibition was -1% (inactive).
`COc1cccc(CNC(=O)C2CC(=O)N(C3CCCCCCC3)C2)c1` (centres undefined) was tested, and the inhibition was -1.11% (inactive).
For `Cc1snc(SCc2c(F)cccc2Cl)c1C#N`, the inhibition was -3.78% (inactive).
In the case of `COc1cc(-c2cc(C(=O)OCC(=O)Nc3ccc4c(c3)OCO4)c3ccccc3n2)cc(OC)c1OC`, the inhibition is reported as -2.57% (inactive).
For `COc1ccccc1CC(=O)Nc1ccc(S(=O)(=O)N2CCCC2)cc1`, the inhibition was -1.76% (inactive).
`O=C(CCS(=O)(=O)c1ccc(Br)cc1)NCCc1ccc(Cl)cc1` was tested, and the inhibition was 0.69% (inactive).
For `O=C(CN1CCN(c2ccc(O)cc2)CC1)Nc1ccc(-c2ccccc2)cc1`, the inhibition was -3.22% (inactive).
For `CN(CC1CCCO1)S(=O)(=O)c1ccc(C(=O)Nc2ccc(F)cc2)cc1` (centres undefined), the inhibition was -2.19% (inactive).
`COc1ccc(CNC(=O)CN(c2ccc(OC)c(Cl)c2)S(=O)(=O)c2ccc(C)cc2)cc1` was tested, and the inhibition was -0.9% (inactive).
With `N#C/C(=C\c1cccnc1)C(=O)Nc1ccc(SC(F)F)cc1` the inhibition was -1.66% (inactive).
In the case of `CCOC(=O)c1cnc(SCC(=O)Nc2cccc(OC)c2)nc1N`, the inhibition is reported as -1.9% (inactive).
For `Cc1cccc2c1cnn2C(=O)CCC(=O)NC1CCCCC1`, the inhibition was -3.55% (inactive).
For `CC1CCN(C(=O)CN(c2ccc(Oc3ccccc3)cc2)S(C)(=O)=O)CC1`, the inhibition was -2.25% (inactive).
`C[n+]1ccc(/C=C/c2c[nH]c3ccccc23)cc1` was tested, and the inhibition was 11.3% (active).
`Cc1ccccc1NC(=O)CSc1ccc2nnc(-c3ccccn3)n2n1` was tested, and the inhibition was -1.21% (inactive).
In the case of `CCOC(CNC(=O)C1CCN(S(=O)(=O)c2ccc3nc4c(c(C(=O)O)c3c2)CC(C)CC4)CC1)OCC` (centres undefined), the inhibition is reported as -0.25% (inactive).
`O=C(NCc1cccs1)c1ccc(CS(=O)Cc2ccccc2Cl)o1` (centres undefined) was tested, and the inhibition was -3% (inactive).
In the case of `CCOC(=O)c1cc2cc3ccccc3cc2oc1=O`, the inhibition is reported as 0.55% (inactive).
With `N#Cc1ccccc1CN1C(=O)S/C(=C/c2cccn2-c2cccc(C(=O)O)c2)C1=O` the inhibition was 20.9% (active).
In the case of `O=C(Nc1cccc(-c2nc3ccccc3[nH]2)c1)c1ccc(C(=O)Nc2cccc(-c3nc4ccccc4[nH]3)c2)cc1`, the inhibition is reported as 4.99% (active).
For `CN1C/C(=C/c2cccs2)C(=O)/C(=C\c2cccs2)C1`, the inhibition was 0.42% (inactive).
With `Cc1cc(OCC(=O)NCC(O)c2ccccc2)c2c(C)c(C)c(=O)oc2c1` (centres undefined) the inhibition was -1.48% (inactive).
In the case of `COC(=O)c1nc(NC(=O)c2ccc(Cl)cc2)n[nH]1`, the inhibition is reported as 7.73% (active).
`CCc1ccccc1NC(=O)CCOc1ccccc1` was tested, and the inhibition was -1.54% (inactive).
With `CC1=C(C(=O)Nc2ccccc2)C(c2ccco2)C(C#N)=C(SCC(N)=O)N1` (centres undefined) the inhibition was -0.1% (inactive).
In the case of `C=CCNC(=S)/N=c1/ccccn1Cc1ccccc1`, the inhibition is reported as 16.2% (active).
For `COc1ccc(C(=O)NNC(=O)c2cnccn2)cc1[N+](=O)[O-]`, the inhibition was 5.35% (active).
With `Cc1cccc(NS(=O)(=O)c2cc(Cl)ccc2Cl)n1` the inhibition was 4.66% (active).
In the case of `CC(=O)N1c2ccc(S(=O)(=O)N3CCC(C(=O)NCc4ccc(F)cc4)CC3)cc2CC1C` (centres undefined), the inhibition is reported as -3.57% (inactive).
For `CSC1=N/C(=C\C=C\c2cccs2)C(=O)S1`, the inhibition was 12.2% (active).
With `Cc1ccc(CSCC2Nc3ccc(C(=O)N4CCN(c5ccc(F)cc5)CC4)cc3NC2=O)cc1` (centres undefined) the inhibition was -4.03% (inactive).
For `Cc1cc([N+](=O)[O-])ccc1NC(=O)c1ccc(NC(=O)C(C)C)cc1`, the inhibition was -0.19% (inactive).
In the case of `Cc1cc(C)c2cc(CN(Cc3nnnn3Cc3ccc(F)cc3)C3CCCC3)c(=O)[nH]c2c1`, the inhibition is reported as 6.27% (active).
With `Cc1nc2sc(C(=O)c3ccccc3)c(N)c2c2c1CCCC2` the inhibition was -2.49% (inactive).
With `O=C(O)c1ccc2c3c(cccc13)C(=O)N(OS(=O)(=O)c1ccccc1)C2=O` the inhibition was -1.83% (inactive).
`COc1cccc(CNS(=O)(=O)c2ccc3c(c2)N(C(C)=O)CCS3)c1` was tested, and the inhibition was 0.57% (inactive).
For `COc1ccc(C2=NS(=O)(=O)N(C)C(C(=O)N3CCCCC3)=C2)cc1`, the inhibition was -5.03% (inactive).
For `COc1ccc(C(=O)O/N=C(\N)c2ccccn2)cc1[N+](=O)[O-]`, the inhibition was -0.21% (inactive).
In the case of `CCOC(=O)c1csc(NC(=O)Nc2cccc(OC)c2)n1`, the inhibition is reported as 15.1% (active).
`O=C(Nc1ccnn1C1CCN(C/C=C/c2ccc(F)cc2)CC1)C1CCCC1` was tested, and the inhibition was 0.74% (inactive).
In the case of `CCN(CC(=O)Nc1ccc(S(=O)(=O)N2CCCC2)cc1)CC(=O)Nc1cccc(OC)c1`, the inhibition is reported as 13% (active).
With `CCOc1ccc(-n2c(SCC(=O)OC)nc3sc4c(c3c2=O)CCN(C)C4)cc1` the inhibition was 1.15% (inactive).
With `Cc1cc(C)nc(N2C(=O)CC(Cc3ccccc3)C2=O)n1` (centres undefined) the inhibition was -2.26% (inactive).
In the case of `CC(C)c1ccc(N(C(=O)c2ccco2)C(C(=O)NC2CCCC2)c2cccnc2)cc1` (centres undefined), the inhibition is reported as -1.29% (inactive).
For `COc1ccc(C(=O)Nc2ccc(-n3nncc3C(C)(C)C)cc2)cc1`, the inhibition was -2.83% (inactive).
With `COc1ccc(NC(=O)CCN2C(=O)/C(=C/c3ccc4c(c3)OCO4)SC2=S)cc1` the inhibition was -3.16% (inactive).
In the case of `CCOc1ccc(NC(=O)N2CCN(CC)CC2)cc1`, the inhibition is reported as -1.66% (inactive).
For `CCOc1ccc(NC(=O)N2CC=C(n3c(=O)[nH]c4ccccc43)CC2)cc1`, the inhibition was 6.24% (active).
In the case of `Cc1ccnc(NC(=O)CCNS(=O)(=O)c2ccc(C)c(C)c2)c1`, the inhibition is reported as -3.48% (inactive).
With `COc1ccc(N2CCN(S(=O)(=O)c3ccc4c(c3)N(C(C)=O)CCO4)CC2)cc1` the inhibition was -2.08% (inactive).
In the case of `Cc1cc(Cl)ccc1OCCCC(=O)Nc1cccc(-n2cnnn2)c1`, the inhibition is reported as -1.81% (inactive).
With `Cc1ccc(C(=O)NCC(=O)NCc2cc(=O)n(C)c(=O)n2C)cc1` the inhibition was -0.88% (inactive).
With `C/C(=N\NS(=O)(=O)c1ccc(Br)cc1)c1cccs1` the inhibition was -3.54% (inactive).
For `CCOc1ccc(-n2c(SCC(=O)Nc3ccc(OC)cc3)nc3sc4c(c3c2=O)CCN(C)C4)cc1`, the inhibition was 7.22% (active).
In the case of `O=C(N/N=C/c1c[nH]c2ccccc12)c1ccccc1O`, the inhibition is reported as -3.56% (inactive).
In the case of `O=C(Nc1ccc([N+](=O)[O-])cc1)C1CC12CCC2` (centres undefined), the inhibition is reported as -0.64% (inactive).
`Cc1ccc(CN2CCC(n3nccc3NC(=O)CCCc3ccccc3)CC2)o1` was tested, and the inhibition was -1.11% (inactive).
For `CCSc1nnc(SCC(=O)NNC(=O)c2ccccc2F)s1`, the inhibition was -3.43% (inactive).
For `O=C(NCCCN1CCCCCC1)C1CC(=O)N(C2CCCC2)C1` (centres undefined), the inhibition was 6.55% (active).
`COc1ccc2cc(S(=O)(=O)Nc3ccccn3)ccc2c1` was tested, and the inhibition was -3.85% (inactive).
With `Cc1ccccc1C(=O)NC(=S)Nc1ccc(N2CCN(C(=O)c3ccccc3)CC2)cc1` the inhibition was -0.21% (inactive).
`CCOc1cc(NC(=O)c2cnccn2)c(OCC)cc1NC(=O)c1ccc(C)cc1` was tested, and the inhibition was -4.22% (inactive).
`C=CCn1c(=O)c(C(=O)Nc2ncccc2O)c(O)c2ccccc21` was tested, and the inhibition was -5.49% (inactive).
For `COc1ccc(C2c3[nH]c4ccccc4c3C[C@H]3C(=O)N(CC(C)C)CC(=O)N23)c(OC)c1` (some centres undefined), the inhibition was -2.7% (inactive).
In the case of `CCOc1cccc(/C=N/N2C(=O)CSC2=S)c1O`, the inhibition is reported as -2.38% (inactive).
In the case of `COc1ccccc1C(=O)N(Cc1ccc(C)o1)C1CCS(=O)(=O)C1` (centres undefined), the inhibition is reported as -3.51% (inactive).
For `Cc1ccc2[nH]c(=O)c(CN(C)S(=O)(=O)c3cccc4nonc34)cc2c1`, the inhibition was 0.09% (inactive).
In the case of `CSCCC(NC(=O)c1ccc(Cl)cc1Cl)C(=O)NNC(=O)c1csc(N2CCOCC2)n1` (centres undefined), the inhibition is reported as -2.46% (inactive).
`COc1ccc(CCNC(=O)c2cnc(Cl)c(Cl)c2)cc1` was tested, and the inhibition was -2.17% (inactive).
In the case of `Cc1ccc(C2C3=C(Nc4[nH]n(-c5ccccc5)c(=O)c42)c2ccccc2C3=O)cc1` (centres undefined), the inhibition is reported as -5.01% (inactive).
For `COc1ccc(CC(NC(C)=O)C(=O)NC2CCN(C(=O)C3CC3)CC2)cc1OC` (centres undefined), the inhibition was -2.45% (inactive).
